pIC50: −log10 of the molar value. Where only a bound is given, the exact number is not on record here.

Assay [1] has as its system PC-3. Kind of assay: Cytostatic activity against human PC3 cells after 5 days by SRB assay. It counts as functional. Particulars: PC-3, 120 h. Summed up: (§1)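 Cells seeded per line density, overnight at 37 °C; day-zero plate TCA-fixed. 5-fold serial dilutions added, 5-day incubation; TCA fixation, 0.057% SRB in 1% acetic acid 30 min, dye dissolved in 10 mM Tris pH 10.5, A500. Growth relative to day-zero and untreated; GIC50 from sigmoidal dose–response fit; mean of two independent experiments.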

In assay [2] the target is Adenosine kinase (Homo sapiens, UniProt P55263). Description: Inhibition of human ADK using [3H]-adenosine by scintillation counting.
Chain of Adenosine kinase (P55263 whole entry): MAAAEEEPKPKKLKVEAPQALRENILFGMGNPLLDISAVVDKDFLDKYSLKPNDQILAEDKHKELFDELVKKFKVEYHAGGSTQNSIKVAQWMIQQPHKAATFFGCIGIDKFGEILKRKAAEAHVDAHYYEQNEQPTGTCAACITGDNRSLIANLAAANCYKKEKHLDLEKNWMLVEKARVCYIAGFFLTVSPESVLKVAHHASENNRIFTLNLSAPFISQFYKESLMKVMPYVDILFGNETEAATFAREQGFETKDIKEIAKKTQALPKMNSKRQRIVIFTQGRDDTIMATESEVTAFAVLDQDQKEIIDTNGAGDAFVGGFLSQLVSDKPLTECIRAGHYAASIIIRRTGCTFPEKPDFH
Assay [3] concerns A549. Description: Cytostatic activity against human A549 cells after 5 days by SRB assay. It counts as functional. Particulars: A549, 120 h. A digest of the protocol:
as §1

The nature of assay [4]: Cytotoxicity against human HeLaS3 cells after 3 days by XTT assay. It counts as functional, cell-based. The conditions noted are these: HeLa S3, 72 h. Summed up: (§2)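 Suspension-grown cell lines, 3-day compound incubation; viability read by XTT metabolic assay; IC50 averaged from four independent experiments.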
For assay [5], the system named is CCRF-CEM. Kind of assay: Cytotoxicity against human CCRF-CEM cells after 3 days by XTT assay. Particulars: 72 h. It counts as functional, cell-based. A digest of the protocol:
as §2

Assay [6] concerns HCT-116. Description: Cytostatic activity against human HCT116 cells after 5 days by SRB assay. It is filed as functional. Particulars: HCT-116, 120 h. Summed up: as §1
In assay [7] the test system is NCI-H23. Description: Cytostatic activity against human NCI-H23 cells after 5 days by SRB assay. It counts as functional. Particulars: NCI-H23, 120 h. Summed up: as §1
Assay [8] relates to BT-549. Kind of assay: Cytostatic activity against human BT549 cells after 5 days by SRB assay. It counts as functional. Particulars: BT-549, 120 h. Summed up:
as §1

Assay [9] in a line: Cytostatic activity against human Hs578 cells after 5 days by SRB assay. It counts as functional. Particulars: Hs578, 120 h. Summed up: as §1
The test system of assay [10] is HL-60. Description: Cytotoxicity against human HL60 cells after 3 days by XTT assay. Particulars: HL-60, 72 h. It counts as functional, cell-based. A digest of the protocol: as §2
Assay [11] has as its system MT4. Kind of assay: Cytostatic activity against human MT4 cells after 5 days by SRB assay. It is filed as functional. Particulars: MT4, 120 h.
The test system of assay [12] is DU-145. Kind of assay: Cytostatic activity against human DU145 cells after 5 days by SRB assay. It counts as functional. Particulars: DU-145, 120 h. Summed up: as §1
Assay [13] has as its system HCT-15. Description: Cytostatic activity against human HCT15 cells after 5 days by SRB assay. It counts as functional. The conditions noted are these: HCT-15, 120 h. A digest of the protocol:
as §1

For the molecule `Nc1ncnc2c1c(-c1cc3ccccc3o1)cn2[C@@H]1O[C@H](CO)[C@@H](O)[C@H]1O`, the 50% growth inhibitory concentration (GI50) is 6290 nM in assay [1]; 7020 nM in assay [3]; 3740 nM in assay [6]; 5400 nM in assay [7]; over 10000 nM in assay [8]; 6730 nM in [9]. In assay [11], this molecule had a GI50 of 4800 nM. For the same molecule, the pIC50 in assay [2] is under 5.00; in assay [4] it was under 5.00; in [5], 5.40; in [10], under 5.00.
`COc1cccc2c1C(=O)c1c(O)c3c(c(O)c1C2=O)C[C@@](O)(C(=O)CO)C[C@@H]3O[C@H]1C[C@H](N)[C@H](O)[C@H](C)O1` [DOXORUBICIN]: the GI50 in assay [1] was 21 nM; in [3] it was 16 nM; in assay [6], 11 nM; in [7], 5 nM; in assay [8], 10 nM; in assay [9], 6 nM.
`Nc1ncnc2c1c(-c1ccco1)cn2[C@@H]1O[C@H](CO)[C@@H](O)[C@H]1O`: the GI50 came to 4 nM in assay [1]; 35 nM in [3]; 19 nM in assay [12]; 48 nM in [6]; 294 nM in assay [7]; 17 nM in assay [9]. Besides, the 50% growth inhibitory concentration (GI50) came to 3 nM in assay [13] and 86 nM in [11]. The pIC50 was under 5.70 in [2], 7.30 in [4], 7.00 in assay [5] and 4.93 in [10].
`Nc1ncnc2c1c(-c1nccs1)cn2[C@@H]1O[C@H](CO)[C@@H](O)[C@H]1O`: the GI50 in assay [1] amounted to 42 nM; in [6], 93 nM; in assay [7], 5 nM; in [9], 15 nM; in assay [11], 42 nM. In addition, the figures for the negative logarithm of the IC50 (pIC50) in assay [4], in [5] and in [10] were 7.40, 7.70 and 5.79, respectively.
On to `COc1ccc(-c2cn([C@@H]3O[C@H](CO)[C@@H](O)[C@H]3O)c3ncnc(N)c23)cc1`, for which the 50% growth inhibitory concentration (GI50) in assay [1] amounted to 1110 nM; in assay [3], 701 nM; in [12], 152 nM; in assay [6], 633 nM; in assay [7], 856 nM; in assay [9] it was 811 nM. Also, the GI50 came to 544 nM in assay [13] and 4300 nM in assay [11]. Also, the pIC50 in assay [2] is under 5.70; in assay [4], under 5.00; in assay [5], under 5.00; in [10] it was under 5.00.
As for `Nc1ncnc2c1c(-c1cccc3ccccc13)cn2[C@@H]1O[C@H](CO)[C@@H](O)[C@H]1O`, the negative-log IC50 (pIC50) in [2], in assay [4], in [5] and in assay [10] was under 5.00 in each case. Also, the 50% growth inhibitory concentration (GI50) in assay [12], in assay [6], in assay [7] and in [9] was over 10000 nM in each case.
Take `C#Cc1cn([C@@H]2O[C@H](CO)[C@@H](O)[C@H]2O)c2ncnc(N)c12`: the GI50 in [1] was found to be 11 nM; in [6], 2 nM; in assay [7], 1 nM; in [9], 1 nM; in assay [11] it was 1 nM. The negative logarithm of the IC50 (pIC50) in [2] was 6.70; in [4], 7.70; in assay [5], 8.00; in [10] it was 7.05.
For the molecule `Nc1ncnc2c1c(-c1ncc[nH]1)cn2[C@@H]1O[C@H](CO)[C@@H](O)[C@H]1O`, the 50% growth inhibitory concentration (GI50) in [1] was found to be 1 nM; in assay [6], 2 nM; in assay [7], 6 nM; in [9], 1 nM; in [11] it was 49 nM. The pIC50 was under 5.30 in assay [2], 6.36 in [4], 7.15 in assay [5] and 7.00 in [10].

The values are drawn from ChEMBL document CHEMBL1811802, “Synthesis and significant cytostatic activity of 7-hetaryl-7-deazaadenosines” (J Med Chem, 2011).
